# Results from different studies.
# Lines come from different studies, so protocols differ.
# Sample: Caco-2
Structure (SMILES),tested at,time,pH,Papp A→B
C[C@H]1O[C@@H](O[C@H]2[C@@H](O)C[C@H](O[C@H]3[C@@H](O)C[C@H](O[C@H]4CC[C@@]5(C)[C@H](CC[C@@H]6[C@@H]5C[C@@H](O)[C@]5(C)[C@@H](C7=CC(=O)OC7)CC[C@]65O)C4)O[C@@H]3C)O[C@@H]2C)C[C@H](O)[C@@H]1O,10 µM,2 h,pH 7.4,0.11 ×10⁻⁶ cm/s
Cc1ncsc1-c1ccc(CNC(=O)[C@@H]2C[C@@H](O)CN2C(=O)[C@@H](NC(=O)C2(F)CC2)C(C)(C)C)c(OCCOCCOCCN2CCN(c3cc(-c4ccccc4O)nnc3N)CC2)c1,,2 h,pH 7.2,0.11 ×10⁻⁶ cm/s
C=CC(=O)Nc1cc(Nc2nccc(-c3cn(C)c4ccccc34)n2)c(OC)cc1N(C)CCN(C)C,,,pH 7.4,8.64 ×10⁻⁶ cm/s
COc1cccc2c(-c3ccccc3)cc(-c3ccc(-c4ccc(C(=O)O)cc4)[nH]3)nc12,,,,2.42 ×10⁻⁶ cm/s
COCCc1ccc(OCC(O)CNC(C)C)cc1 (stereo not shown),,,,16.6 ×10⁻⁶ cm/s
O=C(O)CCc1ccc(Oc2ccc(-c3noc(-c4ccc(O)cc4)n3)cc2)cc1,,2 h,pH 7.4,18 ×10⁻⁶ cm/s
C[C@H]1O[C@@H](O[C@H]2[C@@H](O)C[C@H](O[C@H]3[C@@H](O)C[C@H](O[C@H]4CC[C@@]5(C)[C@H](CC[C@@H]6[C@@H]5C[C@@H](O)[C@]5(C)[C@@H](C7=CC(=O)OC7)CC[C@]65O)C4)O[C@@H]3C)O[C@@H]2C)C[C@H](O)[C@@H]1O,,,,0.0218 ×10⁻⁶ cm/s
Nc1nc2c(ncn2COCCO)c(=O)[nH]1,10 µM,2 h,pH 7.4,0.0803 ×10⁻⁶ cm/s
CCC(=O)N[C@H]1Cc2cccc(C(=O)OCOC(=O)C(CC)CC)c2OB1O,5 µM,2 h,pH 7.4,8.25 ×10⁻⁶ cm/s
O=C(C1CCCCC1)N1CC(=O)N2CCc3ccccc3C2C1 (stereo not shown),,,,38.4 ×10⁻⁶ cm/s
CO[C@@H](C[C@H]1C(C)=CC[C@@H]2[C@]3(C)C[C@H](O[C@@H]4O[C@@H](C)[C@H](OC(=O)c5cccc(O)c5)[C@@H](O[C@@H]5O[C@H](CO)[C@@H](O)[C@H](O)[C@H]5NC(C)=O)[C@H]4O)[C@@H](O)C(C)(C)[C@H]3CC[C@]21C)[C@H](N)C(=O)O.O=C(O)C(F)(F)F,5 µM,1 h,,0.01 ×10⁻⁶ cm/s
CC(C)NCC(O)COc1cccc2ccccc12 (stereo not shown),,,,46.5 ×10⁻⁶ cm/s
C[C@H]1O[C@@H](O[C@H]2[C@@H](O)C[C@H](O[C@H]3[C@@H](O)C[C@H](O[C@H]4CC[C@@]5(C)[C@H](CC[C@@H]6[C@@H]5C[C@@H](O)[C@]5(C)[C@@H](C7=CC(=O)OC7)CC[C@]65O)C4)O[C@@H]3C)O[C@@H]2C)C[C@H](O)[C@@H]1O,5 µM,1 h,,1.3 ×10⁻⁶ cm/s
COc1cc(F)ccc1-c1ncnc(Nc2cccc(CS(N)(=O)=O)c2)n1,2 µM,2 h,pH 7.2,2.2 ×10⁻⁶ cm/s
COCCc1ccc(OCC(O)CNC(C)C)cc1 (stereo not shown),,,pH 7.4,73.6 ×10⁻⁶ cm/s
CCn1c(=O)c2c(nc(S)n2C)n(C)c1=O,10 µM,2 h,,2.7 ×10⁻⁶ cm/s
